Here are results for 43 molecules from ChEMBL document CHEMBL1926668, “Triazine-based vanilloid 1 receptor open channel blockers: design, synthesis, evaluation, and SAR analysis” (J Med Chem, 2011).

Assay [1] addresses Transient receptor potential cation channel subfamily V member 1 (Rattus norvegicus, UniProt O35433). Kind of assay: Antagonist activity at rat TRPV1 expressed in Xenopus laevis oocytes assessed as blockage of capsaicin-induced current at holding potential -60 mV by two-microelectrode voltage -clamp amplifier. The class given is functional, cell-based, Oocyte.
For assay [2], the target named is Transient receptor potential cation channel subfamily V member 1 (Rattus norvegicus) (UniProt O35433). Put plainly: Antagonist activity at rat TRPV1 expressed in Xenopus laevis oocytes assessed as blockage of capsaicin-induced current at holding potential -60 mV at 10 uM by two-microelectrode voltage -clamp amplifier. As to conditions: Oocyte. The class given is functional, cell-based. Set-up: scale not given: the % may be the effect or the level left.

The target is the same in assay [3]. Kind of assay: Antagonist activity at rat TRPV1 expressed in Xenopus laevis oocytes assessed as blockage of capsaicin-induced current at depolarizing membrane potential and 10 uM by two-microelectrode voltage -clamp amplifier. The class given is functional, cell-based. The note with it: Oocyte. The essentials: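 Voltage-dependence protocol in rat TRPV1 oocytes, Mg2+ Ringer's, 20 C. Currents were evoked by 10 μM capsaicin with a linear ramp from -60 to +60 mV over 5 s (25 mV/s), with or without 10 μM compound. Leak current measured without agonist was subtracted. Fractional block was plotted against voltage and fitted to the Woodhull model.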

Assay [4] is described as follows: Antagonist activity at TRPM8. Type of assay: functional.
Assay [5] in a line: Antagonist activity at NMDAR. The class given is functional.
A short description of assay [6]: Antagonist activity at TRPM8 at 1 uM. The class given is functional. Set-up: scale not given: the % may be the effect or the level left.
A short description of assay [7]: Antagonist activity at NMDAR at 1 uM. Type of assay: functional. Set-up: scale not given: the % may be the effect or the level left.
Assay [8] is described as follows: Antagonist activity at TRPM8 at 10 uM. More on the design: scale not given: the % may be the effect or the level left. Type of assay: functional.
A short description of assay [9]: Antagonist activity at NMDAR at 10 uM. The class given is functional. More on the design: scale not given: the % may be the effect or the level left.
Assay [10] is described as follows: Selectivity ratio of IC50 for TRPM8 to IC50 for rat TRVP1.
Assay [11] can be described thus: Selectivity ratio of IC50 for NMDAR to IC50 for rat TRVP1.
Assay [12] concerns the target Transient receptor potential cation channel subfamily V member 1 (Rattus norvegicus) (UniProt O35433). Kind of assay: Competitive inhibition of rat TRPV1 expressed in Xenopus laevis oocytes. As to conditions: Oocyte. The class given is cell-based.
Assay [13] has the same target. Kind of assay: Agonist activity at rat TRPV1 expressed in Xenopus laevis oocytes assessed as stimulation of capsaicin-induced current at holding potential -60 mV at 10 uM by two-microelectrode voltage -clamp amplifier. The class given is functional, cell-based. The note with it: Oocyte. In outline: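 Rat TRPV1-expressing Xenopus oocytes under two-electrode voltage clamp at -60 mV in Mg2+ Ringer's buffer, 20 C. Compound at 10 μM applied without capsaicin, and the inward current it activated was recorded.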

The target is the same in assay [14]. Kind of assay: Antagonist activity at rat TRPV1 expressed in Xenopus laevis oocytes assessed as blockage of capsaicin-induced current at negative membrane potentials and 10 uM by two-microelectrode voltage -clamp amplifier. The note with it: Oocyte.

Active and inactive are the calls of the source. The calls are words filed in the database; no cut-off is given here.

Transient receptor potential cation channel subfamily V member 1 (Rattus norvegicus), sequence (O35433 whole entry): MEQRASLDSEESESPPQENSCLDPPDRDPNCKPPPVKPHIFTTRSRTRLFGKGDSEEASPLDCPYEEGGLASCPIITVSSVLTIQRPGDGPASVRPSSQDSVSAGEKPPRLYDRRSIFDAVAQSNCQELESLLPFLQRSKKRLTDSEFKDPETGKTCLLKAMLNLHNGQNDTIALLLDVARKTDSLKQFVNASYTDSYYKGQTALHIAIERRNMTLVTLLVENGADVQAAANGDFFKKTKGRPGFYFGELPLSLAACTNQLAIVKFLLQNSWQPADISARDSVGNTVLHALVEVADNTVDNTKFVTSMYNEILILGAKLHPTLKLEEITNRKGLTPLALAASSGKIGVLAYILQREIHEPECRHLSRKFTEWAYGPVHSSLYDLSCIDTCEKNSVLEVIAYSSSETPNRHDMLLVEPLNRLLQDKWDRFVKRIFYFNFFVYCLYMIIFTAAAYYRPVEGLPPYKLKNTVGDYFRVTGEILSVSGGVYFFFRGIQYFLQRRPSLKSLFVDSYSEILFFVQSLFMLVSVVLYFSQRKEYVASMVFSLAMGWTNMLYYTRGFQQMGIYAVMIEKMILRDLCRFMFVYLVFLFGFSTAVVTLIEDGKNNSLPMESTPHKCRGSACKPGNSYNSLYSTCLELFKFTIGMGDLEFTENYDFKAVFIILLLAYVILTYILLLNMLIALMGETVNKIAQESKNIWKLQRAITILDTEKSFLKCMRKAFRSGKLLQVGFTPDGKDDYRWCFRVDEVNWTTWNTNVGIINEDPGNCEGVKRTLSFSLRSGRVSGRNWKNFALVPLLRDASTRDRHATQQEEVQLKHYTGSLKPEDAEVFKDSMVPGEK
Transient receptor potential cation channel subfamily V member 1, sequence (O35433 whole entry): as above

What is called IC50 is the concentration needed to halve the response being measured. Take `CN(C)CCCNc1nc(NCc2ccc(C(F)(F)F)cc2)nc(NCc2ccc(C(F)(F)F)cc2)n1`: the half-maximal inhibitory concentration (IC50) in [1] is 0.66 µM.
Still for that read-out and setting: the value for `CN(C)CCOCCNc1nc(NCCc2ccc(F)cc2)nc(NCCc2ccc(F)cc2)n1` was 7.05 µM.
With `CN(C)CCCNc1nc(NCCc2cccc(F)c2)nc(NCCc2cccc(F)c2)n1`, in assay [1], the IC50 stood at 0.3 µM.
Still for that read-out and setting: the value for `CN(C)CCNc1nc(NCCc2ccc(Cl)cc2)nc(NCCc2ccc(Cl)cc2)n1` was 6.7 µM.
Turning to `N=C(N)NCCCCN(CC(N)=O)C(=O)CC1C(=O)N(CCc2ccc(Cl)cc2)CC(=O)N1CCc1ccc(Cl)cc1` (configuration not stated), in assay [2], the Activity was determined as 55%.
In the case of `CN1CCCC1CCNc1nc(NCCc2ccc(Cl)cc2)nc(NCCc2ccc(Cl)cc2)n1` (configuration not stated), the IC50 in [1] is 1.2 µM.
Same read-out and setting: the value for `CN(C)CCCNc1nc(NCc2ccc(C(=O)O)cc2)nc(NCc2ccc(C(=O)O)cc2)n1` was 178 µM.
On the same count and under the same terms, the value for `NC(N)=NCCCCNc1nc(NCCc2ccc(F)cc2)nc(NCCc2ccc(F)cc2)n1` was 0.55 µM; that for `CN(C)CCCNc1nc(N2CCN(C(c3ccc(F)cc3)c3ccc(F)cc3)CC2)nc(N2CCN(C(c3ccc(F)cc3)c3ccc(F)cc3)CC2)n1` was 56.4 µM.
Still for that read-out and setting: as for `CCCCNc1nc(NCc2ccc(C(=O)O)cc2)nc(NCc2ccc(C(=O)O)cc2)n1`, the figure is 229 µM; as for `CN(C)CCCNc1nc(NCc2ccc(F)cc2)nc(NCc2ccc(F)cc2)n1`, 3.06 µM.
As to `N=C(N)NCCCCN(CC(N)=O)C(=O)CC1C(=O)N(CCc2ccc(Cl)cc2Cl)CC(=O)N1CCc1ccc(Cl)cc1Cl` (configuration not stated), the Activity in assay [2] was found to be 30%.
In the case of `CN(C)CCCNc1nc(NCCc2c[nH]c3ccccc23)nc(NCCc2c[nH]c3ccccc23)n1`, the IC50 in assay [1] worked out at 2.33 µM.
Still for that read-out and setting: the value for `CN(C)CCCNc1nc(NCCc2ccc(Cl)cc2Cl)nc(NCCc2ccc(Cl)cc2Cl)n1` was 1.21 µM.
Still for that read-out and setting: as for `CN(C)CCCNc1nc(NCc2ccc3c(c2)OCO3)nc(NCc2ccc3c(c2)OCO3)n1`, the figure is 4.98 µM.
`CN(C)CCCNc1nc(NCCc2ccc(F)cc2)nc(NCCc2ccc(F)cc2)n1`: the IC50 in assay [1] came out at 0.05 µM; in assay [4], 7.5 µM; in assay [5] it was 9.2 µM. Further, the result in assay [3] and in [13] was inactive. Also, the Activity was determined as 37% in [6], 25% in [7], 55% in [8] and 51% in assay [9]. In addition, the Ratio IC50 in assay [10] and in assay [11] was 150 each time. For the same molecule, the inhibition entry in assay [12] is “inactive”. In addition, in assay [14], the outcome was Active.
`CN(C)CCCNc1nc(N2CCc3c([nH]c4ccccc34)C2)nc(N2CCc3c([nH]c4ccccc34)C2)n1`: the IC50 in [1] stood at 7 µM.
Same read-out and setting: as for `CN(C)CCCOc1nc(NCCc2ccc(F)cc2)nc(NCCc2ccc(F)cc2)n1`, the figure is 6.14 µM.
Take `CN(C)CCCNc1nc(NCCc2ccc(Cl)cc2)nc(NCCc2ccc(Cl)cc2)n1`: the IC50 in assay [1] was 0.5 µM. Besides, the result in [13] was Active.
Regarding `CN(C)CCCNc1nc(NCc2ccc(Cl)cc2)nc(NCc2ccc(Cl)cc2)n1`, the IC50 in assay [1] came to 2.62 µM.
Still for that read-out and setting: the value for `NCCN1CCN(c2nc(NCCc3ccc(Cl)cc3)nc(NCCc3ccc(Cl)cc3)n2)CC1` was 0.96 µM.
Regarding `CN1CCCC1CCN1CC(=O)N(CCc2ccccc2)C(CC(=O)N(CCc2ccc(Cl)cc2Cl)CC(N)=O)C1=O` (configuration not stated), the Activity in [2] is 28%.
Turning to `CN1CCC(N2CCN(c3nc(NCCc4ccc(F)cc4)nc(NCCc4ccc(F)cc4)n3)CC2)CC1`, the IC50 in assay [1] was determined as 70.9 µM.
For the molecule `NC(=O)CN(CCc1ccc(Cl)cc1Cl)C(=O)CN(CCc1ccc(Cl)cc1Cl)C(=O)CNCCCO`, in [2], the Activity was 32%.
Still for that read-out and setting: as for `CN1CCCC1CCN1CC(=O)N(CCc2ccc(Cl)cc2Cl)C(CC(=O)N(CCc2ccc(Cl)cc2Cl)CC(N)=O)C1=O` (configuration not stated), the figure is 3%; as for `CN(C)CCCNCC(=O)N(CCc1ccc(Cl)cc1)CC(=O)N(CCc1ccc(Cl)cc1)CC(N)=O`, 45%.
In the case of `CN1CCN(Nc2nc(NCCc3ccc(Cl)cc3)nc(NCCc3ccc(Cl)cc3)n2)CC1`, the IC50 in assay [1] was determined as 6.4 µM.
Consider `CN1CCCC1CCNCC(=O)N(CCc1ccc(Cl)cc1Cl)CC(=O)N(CCc1ccc(Cl)cc1Cl)CC(N)=O` (configuration not stated), for which the Activity in assay [2] was found to be 99%.
For `CCN(CC)CCCN1CC(=O)N(CCc2ccc(Cl)cc2Cl)C(CC(=O)N(CCc2ccc(Cl)cc2Cl)CC(N)=O)C1=O` (configuration not stated), in assay [2], the Activity amounted to 3%.
In the case of `CN(C)CCCNc1nc(NCc2ccc(F)cc2F)nc(NCc2ccc(F)cc2F)n1`, in assay [1], the half-maximal inhibitory concentration (IC50) was determined as 3.3 µM.
For `CN1CCCC1CCN(CC(N)=O)C(=O)CC1C(=O)N(CCc2ccc(Cl)cc2Cl)CC(=O)N1CCc1ccc(Cl)cc1Cl` (configuration not stated), the Activity in assay [2] was 40%.
For the molecule `CN(C)CCCNc1nc(NCCc2ccccc2)nc(NCCc2ccccc2)n1`, the IC50 in assay [1] was 0.67 µM.
For `CN(C)CCN1CCN(c2nc(NCCc3ccc(F)cc3)nc(NCCc3ccc(F)cc3)n2)CC1`, in assay [1], the IC50 turned out to be 18.6 µM. Further, in assay [13], the result was Active.
For `CN(C)CCCNc1nc(NCCc2ccc([N+](=O)[O-])cc2)nc(NCCc2ccc([N+](=O)[O-])cc2)n1`, the IC50 in [1] is 1.63 µM.
With `CCN(CC)CCCNCC(=O)N(CCc1ccc(Cl)cc1Cl)CC(=O)N(CCc1ccc(Cl)cc1Cl)CC(N)=O`, in [2], the Activity worked out at 99%.
As to `COC(=O)c1ccc(CNc2nc(NCCCN(C)C)nc(NCc3ccc(C(=O)OC)cc3)n2)cc1`, in assay [1], the concentration for half-maximal inhibition (IC50) was 69.1 µM.
`CCCCNCC(=O)N(CCc1ccc(Cl)cc1Cl)CC(=O)N(CCc1ccc(Cl)cc1Cl)CC(N)=O`: the Activity in [2] turned out to be 34%.
Same read-out and setting: as for `CN(C)CCCNCC(=O)N(CCc1ccc(Cl)cc1Cl)CC(=O)N(CCc1ccc(Cl)cc1Cl)CC(N)=O`, the figure is 55%.
With `COc1ccc(CCNc2nc(NCCCN(C)C)nc(NCCc3ccc(OC)cc3)n2)cc1`, the IC50 in assay [1] turned out to be 0.97 µM.
With `CN(C)CCCNc1nc(NCCc2ccccc2F)nc(NCCc2ccccc2F)n1`, the IC50 in [1] came to 0.45 µM.
On to `CN(C)CCCNc1nc(NCCC2=CCCCC2)nc(NCCC2=CCCCC2)n1`, for which the IC50 in assay [1] is 218 µM.
On the same count and under the same terms, the value for `CN(C)CCCCCNc1nc(NCCc2ccc(F)cc2)nc(NCCc2ccc(F)cc2)n1` was 0.1 µM; that for `CN(C)CCCNc1nc(NCc2ccc(Cl)cc2Cl)nc(NCc2ccc(Cl)cc2Cl)n1` was 0.84 µM.
